Laboratory results reported in ChEMBL document CHEMBL2216753, “Novel 1,4-benzoxazine and 1,4-benzodioxine inhibitors of angiogenesis” (Eur J Med Chem, 2012).
Calls of active or inactive are those of the source. The calls are words filed in the database; no cut-off is given here.

Experiments:
[1] = Cytotoxicity against bovine BAEC cells at 100 uM after 3 days by coulter counter method; format: cell-based, Bos taurus; settings: cattle, 72 h
How it was run: (§1)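 Cells seeded at 10,000 cells per cm2; after 16 h, fresh medium with test compound added. Cells trypsinized and counted with a Coulter counter on day 4 (BAEC, HeLa, MCF-7) or day 7 (HMEC-1). Cytotoxicity (cell death) was judged after 3 days in culture. HMEC-1 grown in EGM-2 with supplements and growth factors.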

[2] = Antimigratory activity against mouse MAEC cell migration at 10 uM after 5 hrs by wound closure assay; format: functional
How it was run: (§2)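 Confluent MAEC monolayers wounded with a 1.0-mm wide micropipette tip, then incubated in fresh medium with test compound. Wounds photographed after 5 h and width calculated from digital images. Mean ± SD of 2–4 independent experiments; Student t test, p < 0.05 significant.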

[3] = Cytotoxicity against human HMEC1 cells at 100 uM after 3 days by coulter counter method; format: cell-based; settings: hmec-1, 72 h; how it was run: as §1
[4] = tested on: HMEC-1; assay: Antiangiogenic activity in human HMEC1 cells assessed as inhibition of tube formation at 30 uM after 4 to 6 hrs by matrigel assay; format: functional, cell-based
How it was run: (§3)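 HMEC-1 (60,000 cells) seeded on matrigel (10 mg/mL) after 30 min gelling at 37 °C, in DMEM containing test compound; after 4–6 h cells photographed and tubes scored 0 (none) to 3 (maximal, like untreated control). Mean ± SD of 2–4 independent experiments; Student t test, p < 0.05 significant.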

[5] = (§4) Antimigratory activity against mouse MAEC cell migration at 30 uM after 5 hrs by wound closure assay; format: functional; how it was run: as §2
[6] = tested on: HeLa; assay: Cytotoxicity against human HeLa cells at 100 uM after 3 days by coulter counter method; format: cell-based; settings: 72 h; how it was run: as §1
[7] = tested on: MCF7; assay: Cytotoxicity against human MCF7 cells at 100 uM after 3 days by coulter counter method; format: cell-based; settings: mcf7, 72 h; how it was run: as §1
[8] = tested on: HeLa; assay: Antiproliferative activity against human HeLa cells after 4 days by coulter counter method; format: functional, cell-based; settings: 96 h
[9] = tested on: MCF7; assay: Antiproliferative activity against human MCF7 cells after 4 days by coulter counter method; format: functional, cell-based; settings: MCF7, 96 h
[10] = tested on: HMEC-1; assay: Antiangiogenic activity in human HMEC1 cells assessed as inhibition of tube formation after 4 to 6 hrs by matrigel assay; format: functional, cell-based; how it was run: as §3
[11] = Antiproliferative activity against human HMEC1 cells after 7 days by coulter counter method; format: functional, cell-based; settings: HMEC-1, 168 h
[12] = Antiproliferative activity against bovine BAEC cells after 4 days by coulter counter method; format: functional, cell-based; settings: Bos taurus, 96 h
[13] = tested on: MAEC; assay: Antimigratory activity against mouse MAEC cell migration after 5 hrs by wound closure assay; format: functional, cell-based; how it was run: as §2
[14] = tested on: HMEC-1; assay: Antiangiogenic activity in human HMEC1 cells assessed as inhibition of tube formation at 100 uM after 4 to 6 hrs by matrigel assay; format: functional, cell-based; how it was run: as §3
[15] = tested on: HMEC-1; assay: Antiangiogenic activity in human HMEC1 cells assessed as inhibition of tube formation at 10 uM after 4 to 6 hrs by matrigel assay; format: functional, cell-based; how it was run: as §3
[16] = tested on: HeLa; assay: Cytotoxicity against human HeLa cells at 30 uM after 3 days by coulter counter method; format: cell-based; settings: 72 h; how it was run: as §1
[17] = Cytotoxicity against bovine BAEC cells at 30 uM after 3 days by coulter counter method; format: cell-based, Bos taurus; settings: cattle, 72 h; how it was run: as §1
[18] = Antimigratory activity against mouse MAEC cell migration at 3 uM after 5 hrs by wound closure assay; format: functional; how it was run: as §2
[19] = species: Gallus gallus; assay: Antiangiogenic activity in chicken embryo chorioallantoic membrane model at 250 nmol/disc after 3 days; format: functional, tissue-based
[20] = tested on: MCF7; assay: Cytotoxicity against human MCF7 cells at 30 uM after 3 days by coulter counter method; format: cell-based; settings: mcf7, 72 h; how it was run: as §1
[21] = Cytotoxicity against human HMEC1 cells at 30 uM after 3 days by coulter counter method; format: cell-based; settings: hmec-1, 72 h; how it was run: as §1
[22] = tested on: MAEC; assay: as §4; format: functional; how it was run: as §2
[23] = biological target: Vascular endothelial growth factor receptor 2 (Homo sapiens, UniProt P35968); assay: Inhibition of human recombinant VEGFR2 expressed in Sf9 insect cells assessed as inhibition of poly(Glu,Tyr) 4:1 substrate phosphorylation by radiometric assay
How it was run: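 Human recombinant GST-fusion VEGFR2 kinase, expressed in Sf9 cells and purified on GSH-agarose, with poly(Glu,Tyr) 4:1 as substrate; phosphorylation read radiometrically. Racemic trifluoroacetate salts tested at 10 concentrations (1 × 10−4 M to 3 × 10−9 M) to give IC50, run in singlicate by a contract lab.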

[24] = biological target: Prothrombin (Homo sapiens, UniProt P00734); assay: Inhibition of thrombin

Chain of Vascular endothelial growth factor receptor 2 (P35968 whole entry, the tested form may be a part): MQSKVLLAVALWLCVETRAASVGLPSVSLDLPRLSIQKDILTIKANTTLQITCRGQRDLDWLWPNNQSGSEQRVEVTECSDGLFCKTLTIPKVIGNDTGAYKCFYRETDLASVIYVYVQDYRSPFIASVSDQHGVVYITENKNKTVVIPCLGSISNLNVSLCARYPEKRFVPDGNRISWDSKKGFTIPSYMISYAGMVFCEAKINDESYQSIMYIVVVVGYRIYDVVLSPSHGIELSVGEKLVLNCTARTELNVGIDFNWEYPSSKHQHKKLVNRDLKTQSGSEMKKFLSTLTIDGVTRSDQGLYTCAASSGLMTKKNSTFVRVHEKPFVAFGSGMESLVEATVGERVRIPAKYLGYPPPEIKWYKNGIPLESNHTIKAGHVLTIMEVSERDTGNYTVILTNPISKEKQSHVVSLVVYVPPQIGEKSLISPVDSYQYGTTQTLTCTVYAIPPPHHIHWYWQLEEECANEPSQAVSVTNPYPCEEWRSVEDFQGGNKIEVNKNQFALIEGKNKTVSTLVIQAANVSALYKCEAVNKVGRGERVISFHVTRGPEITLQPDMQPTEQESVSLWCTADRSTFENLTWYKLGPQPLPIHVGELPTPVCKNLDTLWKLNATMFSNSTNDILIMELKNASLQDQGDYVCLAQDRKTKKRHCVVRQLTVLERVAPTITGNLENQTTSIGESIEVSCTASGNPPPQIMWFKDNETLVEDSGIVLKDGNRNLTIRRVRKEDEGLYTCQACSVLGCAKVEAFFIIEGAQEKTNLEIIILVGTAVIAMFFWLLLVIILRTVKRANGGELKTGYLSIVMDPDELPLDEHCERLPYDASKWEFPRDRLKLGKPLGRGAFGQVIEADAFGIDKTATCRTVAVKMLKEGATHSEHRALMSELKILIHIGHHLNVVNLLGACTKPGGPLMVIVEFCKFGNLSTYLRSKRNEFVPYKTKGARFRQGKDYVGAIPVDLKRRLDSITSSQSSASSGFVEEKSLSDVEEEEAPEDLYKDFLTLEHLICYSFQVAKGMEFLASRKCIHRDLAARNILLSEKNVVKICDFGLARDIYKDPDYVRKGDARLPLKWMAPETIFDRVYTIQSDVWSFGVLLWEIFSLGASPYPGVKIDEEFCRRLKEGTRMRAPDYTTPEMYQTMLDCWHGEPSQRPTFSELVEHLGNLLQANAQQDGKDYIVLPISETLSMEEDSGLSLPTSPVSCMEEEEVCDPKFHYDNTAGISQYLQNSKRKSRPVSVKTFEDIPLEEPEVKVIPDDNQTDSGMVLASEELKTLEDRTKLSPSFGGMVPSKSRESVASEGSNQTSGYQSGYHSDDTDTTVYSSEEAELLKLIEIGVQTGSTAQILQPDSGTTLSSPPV

Compound	Activity [1]	inhibition at 10 µM [2]	Activity [3]	inhibition [4]	Activity [6]	Activity [7]	IC50 [8]	IC50 [9]	IC50 [11]	IC50 [12]	inhibition [13]	inhibition [15]	Activity [16]	Activity [17]	inhibition [19]	Activity [20]	Activity [21]	inhibition [22]	further results
CCOC(=O)C(=O)N(Cc1cc(F)cc(F)c1)c1ccc2c(c1)OC(C)(CO)CN2C (stereo not drawn)	Toxic	> 40%	Toxic	Active	Toxic	Toxic	44 µM	45 µM	89 µM	60 µM	Dose-dependent effect	inactive	–	–	–	–	–	–	inhibition at 30 µM [5]: > 80%; inhibition [10]: Active; inhibition [14]: Active
CCOC(=O)CN(Cc1ccc(F)cc1)c1ccc2c(c1)OC(C)(COc1ccc(C(=N)N)cc1)CN2C (stereo not drawn)	Toxic	78%	Toxic	Active	Toxic	Toxic	4 µM	5.3 µM	2.9 µM	2.9 µM	Dose-dependent effect	inactive	Toxic	Toxic	Active	Toxic	Toxic	–	inhibition at 3 µM [18]: 41%; inhibition at 30 µM [5]: 95%
CCOC(=O)CN(Cc1cccc(F)c1)c1ccc2c(c1)N(C)CC(C)(COc1ccc(C(=N)N)cc1)O2 (stereo not drawn)	Toxic	50%	Toxic	Active	Toxic	Toxic	4.6 µM	4.2 µM	6 µM	3.9 µM	Dose-dependent effect	inactive	Toxic	Toxic	Active	Toxic	Toxic	Active	inhibition at 3 µM [18]: > 40%
CCOC(=O)C(=O)N(Cc1cccc(F)c1)c1ccc2c(c1)N(C)CC(C)(COc1ccc(C(=N)N)cc1)O2 (stereo not drawn)	Toxic	50%	Toxic	–	Toxic	Toxic	20 µM	6.5 µM	7.7 µM	18 µM	–	–	Non-toxic	Non-toxic	–	Non-toxic	Non-toxic	–	inhibition at 3 µM [18]: > 40%
CCOC(=O)CN(Cc1cccc(F)c1)c1ccc2c(c1)OC(C)(COc1ccc(C(=N)N)cc1)CN2C (stereo not drawn)	Toxic	50%	Toxic	Active	Toxic	Toxic	4.5 µM	3.9 µM	2.6 µM	4.1 µM	Dose-dependent effect	inactive	Toxic	Toxic	Active	Toxic	Toxic	Active	–
CCOC(=O)CN(Cc1ccc(F)c(F)c1)c1ccc2c(c1)N(C)CC(C)(COc1ccc(C(=N)N)cc1)O2 (stereo not drawn)	Toxic	50%	Toxic	Active	Toxic	Toxic	4.8 µM	3.9 µM	4.2 µM	4.1 µM	Dose-dependent effect	inactive	Toxic	Toxic	Active	Toxic	Toxic	Active	–
CCOC(=O)C(=O)N(Cc1cccc(F)c1)c1ccc2c(c1)N(C)CC(C)(COc1ccc(C(=N)N)cc1)O2 (racemic)	–	–	–	–	–	–	–	–	–	–	–	–	–	–	–	–	–	–	IC50 [23]: 80 µM
CCOC(=O)CN(Cc1cc(F)cc(F)c1)c1ccc2c(c1)OC(C)(COc1ccc(C(=N)N)cc1)CN2C (stereo not drawn)	Toxic	50%	Toxic	Active	Toxic	Toxic	4.9 µM	3.5 µM	1.8 µM	4.1 µM	Dose-dependent effect	inactive	Toxic	Toxic	Active	Toxic	Toxic	Active	–
CCOC(=O)CN(Cc1ccc(F)c(F)c1)c1ccc2c(c1)OC(C)(COc1ccc(C(=N)N)cc1)CN2C (stereo not drawn)	Toxic	50%	Toxic	Active	Toxic	Toxic	4.1 µM	4 µM	2.5 µM	4 µM	Dose-dependent effect	inactive	Toxic	Toxic	Active	Toxic	Toxic	Active	–
CN1CC(C)(COc2ccc(C(=N)N)cc2)Oc2ccc(N(CC(=O)O)Cc3cc(F)cc(F)c3)cc21 (racemic) [listing 1 of 2 here]	–	–	–	–	–	–	–	–	–	–	–	–	–	–	–	–	–	–	inhibition [23]: Dose-dependent effect
CCOC(=O)CN(Cc1ccc(F)cc1)c1ccc2c(c1)N(C)CC(C)(COc1ccc(C(=N)N)cc1)O2 (stereo not drawn)	Toxic	50%	Toxic	Active	Toxic	Toxic	4.8 µM	4.1 µM	6 µM	3.8 µM	Dose-dependent effect	inactive	Toxic	Toxic	Active	Toxic	Toxic	Active	–
CN1CC(C)(COc2ccc(C(=N)N)cc2)Oc2ccc(N(CC(=O)O)Cc3cc(F)cc(F)c3)cc21 (racemic) [listing 2 of 2 here]	–	–	–	–	–	–	–	–	–	–	–	–	–	–	–	–	–	–	IC50 [23]: 22.5 µM
CCOC(=O)C(=O)N(Cc1ccccc1)c1ccc2c(c1)OC(C)(CO)CN2C (stereo not drawn)	Toxic	> 40%	Toxic	Active	Toxic	Toxic	> 100 µM	> 100 µM	> 100 µM	> 100 µM	Dose-dependent effect	inactive	–	–	–	–	–	–	inhibition at 30 µM [5]: > 80%; inhibition [10]: Active; inhibition [14]: Active
CCOC(=O)C(=O)N(Cc1ccccc1)c1ccc2c(c1)OC[C@H](COc1ccc(C(=N)N)cc1)O2	Non-toxic	–	Non-toxic	–	Non-toxic	Non-toxic	19 µM	9.5 µM	24 µM	12 µM	–	–	–	–	Active	–	–	–	Ki [24]: 0.018 µM
CCOC(=O)C(=O)N(Cc1cc(F)cc(F)c1)c1ccc2c(c1)OC(C)(COc1ccc(C(=N)N)cc1)CN2C (stereo not drawn)	Toxic	50%	Toxic	–	Toxic	Toxic	6.6 µM	2.9 µM	6.8 µM	4.6 µM	Dose-dependent effect	–	Non-toxic	Non-toxic	Active	Non-toxic	Non-toxic	Active	inhibition at 3 µM [18]: > 40%; inhibition [10]: Dose-dependent effect
